Hits are enriched below; roughly 4.2% of the tested compounds scored in any of these assays.
CHO parental Ca = counter-screen: ATP calcium response change in parental CHO cells. parental CHO-K1, ATP-induced calcium, Fluo-8 fluorescence. inhibition, % at 5.6 µM. 330,000 tested, 0.63% active. AID 463079;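 active = inhibition above that plate's mean sample inhibition plus 3 SD, cut at about 26% in these data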
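Measured by: calcium-sensitive Fluo-8 fluorescence / Test system: CHO parental line / Controls: ATP-challenged DMSO wells low, unchallenged DMSO wells high / Measure: % inhibition / Compound: single nominal dose of 5.6 µM per compound / Replicates: single well per compound, no replicates / Reagent: ATP as calcium-mobilizing challenge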
OX1R antag-1 = antagonists of human orexin 1 receptor (OX1R). O43613. inhibition, % at 6.6 µM. AID 485270. 330,000 tested, 1.8% active. OX1R-expressing cells, FRET antagonist read-out; in the data active = inhibition mostly above about 38%, no sharp cut-off; inactive = mostly below about 40%
Target sequence (O43613 whole entry, looked up): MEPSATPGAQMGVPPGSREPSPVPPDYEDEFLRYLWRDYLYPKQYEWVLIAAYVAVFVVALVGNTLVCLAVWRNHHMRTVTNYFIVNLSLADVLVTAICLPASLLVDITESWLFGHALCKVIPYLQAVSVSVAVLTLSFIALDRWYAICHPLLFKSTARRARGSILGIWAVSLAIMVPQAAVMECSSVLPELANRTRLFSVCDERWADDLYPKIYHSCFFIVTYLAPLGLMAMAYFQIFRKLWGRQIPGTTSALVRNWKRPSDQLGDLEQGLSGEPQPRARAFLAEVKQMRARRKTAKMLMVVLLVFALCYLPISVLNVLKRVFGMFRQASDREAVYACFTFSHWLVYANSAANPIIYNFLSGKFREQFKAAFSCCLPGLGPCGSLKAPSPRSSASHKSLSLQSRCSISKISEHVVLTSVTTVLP
TAAR1 ag = human TAAR1 agonism; Q96RJ0; CHO RD-HGA16 TAAR1, Fluo-8 calcium fluorescence; vehicle wells 0%, saturating PEA agonist 100%; activation, % at 3 µM; 360,000 tested, 0.99% active; AID 624467;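 active = activation above the mean activation of all test compounds in the run plus 3 SD, cut at about 38% in these data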
Target sequence (Q96RJ0 whole entry, looked up): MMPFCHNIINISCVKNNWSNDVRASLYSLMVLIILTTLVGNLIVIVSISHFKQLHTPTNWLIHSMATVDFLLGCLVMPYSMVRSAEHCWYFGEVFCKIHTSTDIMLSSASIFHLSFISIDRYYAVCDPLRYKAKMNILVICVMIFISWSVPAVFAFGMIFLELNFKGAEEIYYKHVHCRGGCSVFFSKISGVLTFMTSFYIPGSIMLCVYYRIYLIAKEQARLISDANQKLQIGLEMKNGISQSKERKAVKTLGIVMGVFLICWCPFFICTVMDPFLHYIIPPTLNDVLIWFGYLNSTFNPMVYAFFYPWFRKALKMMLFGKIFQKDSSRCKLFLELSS
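Repeats: no replicates (n 1) | Material: CHO-derived RD-HGA16 cells with stable Gα16 and human TAAR1 | Technique: Kinetic Fluo-8 calcium fluorescence | Schedule: 17-24 h seeding, 75 min 37 °C dye, 30 min RT | Evaluation: % activation from peak over basal fluorescence ratio, DMSO-to-PEA scaled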
TAAR1 antag = antagonists of human TAAR1 | Q96RJ0 | inhibition, % at 3 µM | 360,000 tested, 1.5% active | AID 624466 | CHO RD-HGA16 TAAR1, Fluo-8 calcium fluorescence, antagonist;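 active = inhibition above a per-plate cutoff, the mean inhibition of test compounds on that plate plus 3 SD, cut at about 49% in these data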
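Test system – hTAAR1-expressing CHO RD-HGA16 cells, Gα16-coupled · Also added – β-PEA at EC80 concentration, post-compound challenge · Compound – 3 µM, single point · Incubation – dye loading 75 min at 37 °C, then 30 min room temperature · Measured by – Fluo-8 intracellular calcium dye fluorescence, real-time kinetic reads · Benchmarks – vehicle and agonist controls · Replicates – singlicate, one well per test compound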
OX1R antag-2 = human HCRTR1 antagonism. O43613. CHO/OX1R cells, Fluo-8 calcium fluorescence, orexin A. inhibition, % at 5 µM. 330,000 tested, 0.43% active. AID 434989;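 active = inhibition above its plate's threshold, mean inhibition of all tested compounds on the plate plus 3 SD, cut at about 37% in these data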
GalR3 antagonist = blocks the human galanin receptor 3 | O60755 | HEK293 GalR3-CNG cAMP membrane potential fluorescence; galR3 body fused to GalR1 C-terminus | inhibition, % at 3 µM | 360,000 tested, 0.44% active | AID 651719;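 active = inhibition above the screen-wide average plus 3 SD, cut at about 13% in these data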;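 also: forskolin and galanin both at EC90 stimulate the cells; cAMP rise reported by CNG channel membrane potential dye signal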
GalR3 antag conf = confirmation of human galanin receptor 3 antagonists. shares compounds with GalR3 antagonist. HEK293 GalR3 CNG cAMP biosensor, membrane potential fluorescence; galR3 fused to GalR1 carboxy tail; challenged with forskolin and galanin at EC90. inhibition, % at 3 µM. 1,600 tested, 59% active;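 active = inhibition above the primary screen's cutoff, the mean inhibition of all screened compounds plus 3 SD, cut at about 13% in these data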
CNG parental = acts as nonspecific agonist in parental HEK-CNG cells; HEK293-CNG parental cells, cAMP membrane potential fluorescence; normalised: DMSO wells 0%, forskolin wells 100%; 1,600 tested, 10% active; activation, % at 3 µM; shares compounds with GalR3 antagonist; AID 652268; in the data active = activation above about 1.3%
Large screens that a line does not name were inactive (follow-up assays come after a bar, where shown).

CC1CCN(C2=C(NS(=O)(=O)c3ccc(Cl)cc3)C(=O)c3ccccc3C2=O)CC1	none
N#CCSc1nc(N)c(C#N)c(C2CCCCC2)c1C#N	GalR3 antagonist 72 | GalR3 antag conf 88 | CNG parental inactive
CCC1(c2ccc(F)cc2)NC(=O)N(CC(=O)NCC(=O)Nc2cccc(C)c2C)C1=O (stereo not drawn)	none
Cc1ccc(C2C(C(=O)c3cccs3)=C(O)C(=O)N2c2nnc(C)s2)cc1 (stereo not drawn)	GalR3 antagonist 13 | GalR3 antag conf 18 | CNG parental inactive
N#Cc1cccnc1N1CCN(C(=O)c2cccc3c2C(=O)c2ccc(-c4ccc(Cl)c(C(F)(F)F)c4)cc2S3(=O)=O)CC1	none (no result: TAAR1 ag, TAAR1 antag, GalR3 antagonist)
CC1=CC(=O)C(C(C)C)=C/C1=N/OS(=O)(=O)c1ccccc1	CHO parental Ca 71, OX1R antag-1 64, OX1R antag-2 75, GalR3 antagonist 92 | GalR3 antag conf 35 | CNG parental inactive
COc1ccc(C(=O)NC2CCCc3c2cnn3-c2ccccc2F)cc1OC (stereo not drawn)	GalR3 antagonist 67.8 | GalR3 antag conf 41.8 | CNG parental inactive
CC(OC(=O)c1cc(S(=O)(=O)N2CCOCC2)ccc1F)C(=O)NCC1CCCCC1 (stereo not drawn)	none
CC(=O)Nc1ccc(S(=O)(=O)N(C)CC(=O)OCC(=O)c2ccc[nH]2)cc1	none
OC(COCc1ccccc1)Cn1cnc2ccccc21 (stereo not drawn)	none
CCOc1ccc(S(=O)(=O)NCc2ccncc2)cc1	GalR3 antagonist 91 | GalR3 antag conf 108 | CNG parental inactive
COc1ccc(NC(=O)CN(C)C(=O)Cc2c(C)nc3ccccc3c2C)cc1	none
c1csc(CNc2ncnc3sccc23)c1	GalR3 antagonist 61 | GalR3 antag conf 88 | CNG parental inactive
Cc1ccc(CNC(=O)/C=C/c2ccc(S(=O)(=O)NCc3ccco3)cc2)cc1	none
Cc1ccc(C(=O)C[n+]2cc(Br)cc(Br)c2)cc1[N+](=O)[O-]	none
COc1cccc(NC(=S)N(CCCN2CCCC2)Cc2ccco2)c1	GalR3 antagonist 21.0 | GalR3 antag conf inactive | CNG parental inactive
CCCCCCCC(=O)N/N=C/c1cccnc1	none
COc1ccc(/C=N/NC(=O)c2[nH]nc3c2CCc2ccccc2-3)cc1OC	none
CCOC(=O)c1c(C)[nH]c(C(=O)COC(=O)COc2ccccc2C=O)c1C	GalR3 antagonist 14 | GalR3 antag conf inactive | CNG parental inactive
CCCCCCCCCCCCCC(=O)NO	none (no result: CHO parental Ca, OX1R antag-1, OX1R antag-2)
O=C1CNC(=O)/C(=C\c2ccccc2)N1	none
CC(=O)OC[C@]12CC[C@H]3[C@@](C)(CC[C@H]4C(C)(C)CCC[C@]34C)[C@@H]1CC(C1=CC(=O)OC1O)O2 (stereo partly drawn)	TAAR1 antag 60, GalR3 antagonist 30 (no result: CHO parental Ca, OX1R antag-1, OX1R antag-2) | GalR3 antag conf 44 | CNG parental 1.8
Cc1nn(C)c(C(=O)NCc2ccc(Cl)cc2)c1Cl	GalR3 antagonist 81.6 | GalR3 antag conf 100.4 | CNG parental inactive
COc1cccc(N2CCN(c3ncnc4c3[nH]c3ccc(F)cc34)CC2C)c1 (stereo not drawn)	CHO parental Ca 96, OX1R antag-1 86, TAAR1 antag 93, OX1R antag-2 99, GalR3 antagonist 37 | GalR3 antag conf 79 | CNG parental inactive
Cc1ccc(S(C)(=O)=NC(=O)NC(=O)c2c(F)cccc2Cl)cc1 (stereo not drawn)	GalR3 antagonist 14 | GalR3 antag conf inactive | CNG parental inactive
C[C@H](NC(=O)C(c1ccccc1)c1ccccc1)c1ccccc1	none (no result: CHO parental Ca, OX1R antag-1, OX1R antag-2)
COc1ccc(C=O)c2[nH]c3c(Cl)ncnc3c12	GalR3 antagonist 14 (no result: CHO parental Ca, OX1R antag-1, OX1R antag-2) | GalR3 antag conf 29 | CNG parental inactive
Cn1cc(Cl)c(C(=O)N/N=C/c2ccc(OS(=O)(=O)c3ccccc3)cc2)n1	none
COc1ccc(Oc2ccc3c(C(F)(F)F)cc(C(F)(F)F)nc3n2)cc1	none
O=C(NC(=S)NCc1ccco1)c1ccc([N+](=O)[O-])cc1	none
O=C(c1ccoc1)N1CCCC(N2CCN(c3cccc(Cl)c3)CC2)C1 (stereo not drawn)	none (no result: CHO parental Ca, OX1R antag-1, OX1R antag-2)
COc1ccc(-c2cnc3c(NC=O)cc(-c4ccc(F)cc4)cn23)cc1OC	GalR3 antagonist 15.1 (no result: CHO parental Ca, OX1R antag-1, OX1R antag-2) | GalR3 antag conf 21.1 | CNG parental inactive
Cc1nc2nc[nH]n2c(=O)c1NS(=O)(=O)c1ccc(F)cc1	none
Cc1cc(F)ccc1N1CCC(N2CCN(C(C)C)C(CCO)C2)CC1 (stereo not drawn)	GalR3 antagonist 17.7 | GalR3 antag conf inactive | CNG parental inactive
COc1ccc(NC(=O)COc2nc3ccccc3nc2N2CCOCC2)c(OC)c1	GalR3 antagonist 14 | GalR3 antag conf inactive | CNG parental inactive
Cc1ccc(S(=O)(=O)NCc2ccncc2)cc1	GalR3 antagonist 22 | GalR3 antag conf 74 | CNG parental inactive
COc1ccc(S(=O)(=O)NCc2ccccn2)cc1	GalR3 antagonist 15 | GalR3 antag conf 20 | CNG parental inactive
O=C(Nc1cccc(Br)c1)c1ccc(CN2CCc3ccccc3C2)cc1	GalR3 antagonist 85 | GalR3 antag conf 107 | CNG parental inactive
CC(C)(CO)NCc1cc(Br)ccc1OCc1ccccc1	none
O=C(COC(=O)c1ccccc1NCCO)Nc1cc(C(F)(F)F)ccc1N1CCOCC1	none
Cc1nc(NCCN2CCOCC2)c2oc3ccccc3c2n1	none
O=C(NCCc1ccc(Cl)cc1)c1ccc2nc(N3CCOCC3)sc2c1	GalR3 antagonist 16.2 | GalR3 antag conf 19.0 | CNG parental inactive
COc1ccccc1NC(=O)CSC1=NC(=O)C(NC(C)=O)C(=O)N1 (stereo not drawn)	none
CCN1CCN(c2nc3ccccc3nc2NS(=O)(=O)c2ccc(NC(C)=O)cc2)CC1	none
COc1ccc(-c2cnc3c(NC=O)cc(-c4cccc(NS(C)(=O)=O)c4)cn23)cc1OC	GalR3 antagonist 58.8 (no result: CHO parental Ca, OX1R antag-1, OX1R antag-2) | GalR3 antag conf 42.7 | CNG parental inactive
CCc1ccc(C(=O)NNc2ccc(S(N)(=O)=O)cc2)cc1	none
COc1cccc(COc2cc3ccccc3nc2C)c1	GalR3 antagonist 92.3 | GalR3 antag conf 102.6 | CNG parental inactive
COc1ccccc1CNC(=O)c1cnn2c(C(F)F)cc(C)nc12	GalR3 antagonist 23 | GalR3 antag conf 35 | CNG parental inactive
